Experimental data taken from article PMC11617931 (Molecular Therapy. Nucleic Acids, 2024).
Bridge positions count the residues as written; N and C are the ends. Ends that are not written are not given here.

Legend:
[1] = test system: mucus-producing differentiated CF pHBECs cultured at ALI; test: Validation of phage clone uptake by standard double-layer plaque assay; type: cell-based, human; settings: Cout/Cin, 1 h, 37°C, n = 3
Summary of the method: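 Clones were sequence-verified from BL21 E. coli plaques and amplified in liquid BL21 culture. Each clone (3.3 × 10^7 PFU in 100 µL DPBS) was applied apically to ALI-differentiated CF pHBECs for 1 h at 37°C. Cells were washed with elution buffer and DPBS, lysed with M-PER, and spun at 14,000 × g. Internalized phage in the supernatant were titered by double-layer plaque assay as Cout/Cin. Controls were peptide-less WT phage, naive library, and CPS phage.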

[2] = test system: differentiated CF pHBECs cultured at ALI; type: cell-based, human; settings: average of three replicates, first to last round; 1,000 vg/cell
Summary of the method: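 Pooled T7 CX7C phage libraries were diluted in DPBS (no Ca2+/Mg2+) to 3.3 × 10^5 PFU/µL, giving 1,000 vg/cell, and applied to ALI-differentiated CF pHBECs pooled from seven donors (3.3 × 10^4 cells/insert). Incubation was 16 h at 37°C in round 1 and 1 h in round 5. Lysate was spun at 14,000 × g for 10 min and the supernatant titered by double-layer plaque assay. Output was pooled as input for the next round. Cout/Cin change was taken from three replicates, unpaired t test.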

[3] = 3.3 × 10^7 PFU apical, p < 0.005

Sequence | uptake compared to insertless wild-type (WT) control and CPS control [1] | improvement in uptake compared to naive library ([1]; 3.3 × 10^7 PFU apical, p < 0.0005) | improvement in uptake compared to WT [1, 3] | improvement in uptake compared to clone CPS [1, 3] | increase in Cout/Cin after five rounds of selection [2]
CTSTRKKQC (disulfide 1-9 (inferred)) [Clone C] | significantly improved uptake | ~454 fold | 56 fold | 50 fold | 
CXXXXXXXC (disulfide) [CX7C T7 library] |  |  |  |  | 380 fold
